From article PMC2764298 (Biochemical and biophysical research communications, 2009)

Columns and labels:
[1] = target: T1, P-gp (Homo sapiens, UniProt P08183); assay: [3H]daunomycin radioactive substrate accumulation assay in MCF-7/DX1 cells; type: cell-based; details: read-out: IC50, cellular accumulation of [3H]daunomycin, [3H]daunomycin 0.25 µCi/mL, scintillation counting
[2] = target: P-gp ATPase activity (Homo sapiens, UniProt P08183); assay: P-gp ATPase assay, crude High Five insect cell membranes; type: biochemical; details: Pi release
[3] = target: T1, P-gp; assay: rhodamine 123 accumulation assay by flow cytometry in MCF-7/DX1 cells; type: cell-based
Summary of the method: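 P-gp-overexpressing MCF-7/DX1 breast adenocarcinoma cells, maintained with 1 µM doxorubicin. 125,000 cells in suspension loaded with 0.5 µg/mL (1.3 µM) rhodamine 123, alone or with test compound, 30–40 min, 37°C. Pelleted, then re-incubated 30–40 min, 37°C in fresh medium with test compound or 1 µM GF120918. Resuspended in ice-cold PBS pH 7.4; 488 nm laser, 530 band-pass (FL1), 10,000 cells/point. IC50 fitted from concentration series.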

T1 sequence (P08183 whole entry): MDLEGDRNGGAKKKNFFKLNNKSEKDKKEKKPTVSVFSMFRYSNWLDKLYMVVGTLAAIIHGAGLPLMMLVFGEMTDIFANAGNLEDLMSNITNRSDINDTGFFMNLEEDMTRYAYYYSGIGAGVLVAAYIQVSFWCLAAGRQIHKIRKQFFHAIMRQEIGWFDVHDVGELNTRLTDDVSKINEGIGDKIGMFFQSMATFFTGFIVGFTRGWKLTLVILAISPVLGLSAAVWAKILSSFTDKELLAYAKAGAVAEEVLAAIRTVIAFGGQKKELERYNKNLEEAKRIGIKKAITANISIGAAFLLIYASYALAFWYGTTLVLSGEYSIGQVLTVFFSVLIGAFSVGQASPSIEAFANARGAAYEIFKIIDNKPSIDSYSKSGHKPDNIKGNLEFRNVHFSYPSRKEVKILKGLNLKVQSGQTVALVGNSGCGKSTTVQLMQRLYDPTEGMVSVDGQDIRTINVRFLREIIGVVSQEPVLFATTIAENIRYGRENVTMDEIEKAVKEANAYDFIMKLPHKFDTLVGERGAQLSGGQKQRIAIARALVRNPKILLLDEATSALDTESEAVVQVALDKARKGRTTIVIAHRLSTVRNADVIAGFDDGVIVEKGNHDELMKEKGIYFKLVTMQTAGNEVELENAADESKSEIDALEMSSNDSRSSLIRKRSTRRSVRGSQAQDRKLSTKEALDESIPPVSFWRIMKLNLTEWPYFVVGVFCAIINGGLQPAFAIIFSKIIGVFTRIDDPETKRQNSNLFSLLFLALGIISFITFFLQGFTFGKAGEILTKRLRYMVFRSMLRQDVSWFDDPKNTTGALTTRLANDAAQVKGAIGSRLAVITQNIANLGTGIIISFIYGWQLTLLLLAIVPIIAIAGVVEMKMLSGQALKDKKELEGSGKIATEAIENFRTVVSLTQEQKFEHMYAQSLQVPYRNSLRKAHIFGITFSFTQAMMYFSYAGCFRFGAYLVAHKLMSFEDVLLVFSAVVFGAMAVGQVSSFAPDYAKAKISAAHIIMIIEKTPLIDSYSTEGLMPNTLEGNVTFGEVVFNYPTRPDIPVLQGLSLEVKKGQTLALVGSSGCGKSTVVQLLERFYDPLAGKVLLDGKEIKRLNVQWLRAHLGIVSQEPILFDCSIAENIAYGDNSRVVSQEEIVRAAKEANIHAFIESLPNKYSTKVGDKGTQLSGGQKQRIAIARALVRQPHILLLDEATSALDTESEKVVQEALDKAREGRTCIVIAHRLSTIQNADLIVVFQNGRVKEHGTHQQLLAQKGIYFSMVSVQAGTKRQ
Sequence of P-gp ATPase activity (P08183 whole entry): as above

Row | SMILES | IC50 [1] [µM] | effect on P-gp ATPase activity at low concentrations ([2]; Gal-2 < 1 µM) | effect on P-gp ATPase activity at higher concentrations ([2]; Gal-2 > 5 µM) | more active than the known P-gp inhibitor GF120918 (rhodamine 123 accumulation) ([3]; MCF-7/DX1 cells, both at 1 µM) | IC50 [3] [µM]
1 | COc1ccc2c3c1O[C@H]1C[C@@H](OC(=O)CCCCCCCCC(=O)O[C@H]4C=C[C@@]56CCN(C)Cc7ccc(OC)c(c75)O[C@H]6C4)C=C[C@@]31CCN(C)C2 [Gal-2] | 2 ± 0.4 | stimulated ATPase activity | ATPase stimulation was found to decrease in a concentration-dependent manner | approximately 20% | –
2 | COc1ccc2c3c1O[C@H]1C[C@@H](O)C=C[C@@]31CCN(C)C2 [galantamine, reference compound] | – | – | – | – | > 100
